In assay [1] the target is human cannabinoid CB2 receptor (Homo sapiens, UniProt P34972). Kind of assay: Plate-based assay, inhibition of CB2 receptor internalization. The assay is classed as cell-based. The method, boiled down:
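CHO cells stably expressing human CB2, seeded at 2.0 × 10^5 cells/mL in 96-well plates, grown 24 h in DMEM/F12 with 10% FBS. Preincubated 1 h with twofold serial dilutions of test compound (top 10 μM; DMSO <0.1% final), then 1 h with 2 nM [3H]-CP 55,940. Washed, NaOH-lysed, scintillation counted, and normalized to no-compound uptake. IC50 from sigmoid nonlinear fit, means ± SE (n = 6). JD5037 as positive control.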

Assay [2] addresses human cannabinoid CB1 receptor (Homo sapiens, UniProt P21554). Kind of assay: Plate-based assay, inhibition of CB1 receptor internalization. The assay is classed as cell-based.
In assay [3] the target is HRH4 (Homo sapiens, UniProt Q9H3N8). Kind of assay: DiscoveRX gpcrMAX panel, agonist/antagonist. The settings on record: HRH4, antagonist mode; negative inhibition may indicate agonist or PAM activity. The assay is classed as cell-based.
HRH4, sequence (Q9H3N8 whole entry): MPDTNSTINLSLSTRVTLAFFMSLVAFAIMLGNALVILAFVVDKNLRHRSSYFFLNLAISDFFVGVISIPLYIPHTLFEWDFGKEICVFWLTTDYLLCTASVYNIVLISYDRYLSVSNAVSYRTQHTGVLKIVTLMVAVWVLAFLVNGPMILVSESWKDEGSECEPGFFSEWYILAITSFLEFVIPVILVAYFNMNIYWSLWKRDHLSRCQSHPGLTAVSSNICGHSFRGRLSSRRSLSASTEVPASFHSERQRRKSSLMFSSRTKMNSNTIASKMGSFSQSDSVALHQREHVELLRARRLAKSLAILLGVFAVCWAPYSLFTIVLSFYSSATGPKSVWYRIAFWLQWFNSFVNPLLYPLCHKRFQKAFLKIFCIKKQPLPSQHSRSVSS
Assay [4] deals with T1, RXFP3 (Homo sapiens, UniProt Q9NSD7).
T1 sequence (Q9NSD7 1-469): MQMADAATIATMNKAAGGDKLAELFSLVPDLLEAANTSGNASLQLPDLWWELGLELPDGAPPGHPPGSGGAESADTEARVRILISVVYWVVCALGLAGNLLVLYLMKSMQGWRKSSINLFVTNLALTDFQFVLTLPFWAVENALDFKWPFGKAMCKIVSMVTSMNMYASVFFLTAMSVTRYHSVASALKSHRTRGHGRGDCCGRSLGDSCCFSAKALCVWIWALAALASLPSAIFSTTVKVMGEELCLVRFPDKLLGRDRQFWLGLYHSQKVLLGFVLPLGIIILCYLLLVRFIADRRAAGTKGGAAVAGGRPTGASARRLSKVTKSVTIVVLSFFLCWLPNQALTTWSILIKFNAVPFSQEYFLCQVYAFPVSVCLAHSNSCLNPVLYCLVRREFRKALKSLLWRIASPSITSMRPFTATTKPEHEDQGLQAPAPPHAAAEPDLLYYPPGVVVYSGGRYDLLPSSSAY
Kind of assay: DiscoveRX gpcrMAX panel, agonist/antagonist. The assay is classed as cell-based. The settings on record: RXFP3, antagonist mode; negative inhibition may indicate agonist or PAM activity.

Assay [5] concerns FSH receptor. The settings on record: previously reported; cited from earlier work.

We go through seven compounds from PMC8385540 (Journal of natural products, 2013).

Structures are written as SMILES.

The term % inhibition denotes the relative decrease from the control value, in per cent. As a reminder, the IC50 is the point on the concentration scale where inhibition reaches its midpoint.

human cannabinoid CB1 receptor, sequence (P21554 whole entry): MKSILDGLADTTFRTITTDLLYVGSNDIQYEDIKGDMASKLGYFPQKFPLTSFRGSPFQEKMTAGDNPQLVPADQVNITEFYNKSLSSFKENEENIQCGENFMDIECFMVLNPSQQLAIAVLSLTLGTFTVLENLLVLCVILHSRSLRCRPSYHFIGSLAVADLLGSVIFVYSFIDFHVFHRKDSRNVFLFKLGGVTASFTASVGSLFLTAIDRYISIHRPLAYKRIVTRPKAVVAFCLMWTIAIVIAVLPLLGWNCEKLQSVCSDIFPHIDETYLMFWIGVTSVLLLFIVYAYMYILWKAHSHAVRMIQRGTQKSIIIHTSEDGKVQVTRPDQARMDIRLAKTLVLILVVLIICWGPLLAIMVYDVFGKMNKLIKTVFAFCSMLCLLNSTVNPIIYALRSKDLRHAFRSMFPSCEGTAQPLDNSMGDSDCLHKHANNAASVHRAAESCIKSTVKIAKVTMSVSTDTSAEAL
human cannabinoid CB2 receptor, sequence (P34972 whole entry): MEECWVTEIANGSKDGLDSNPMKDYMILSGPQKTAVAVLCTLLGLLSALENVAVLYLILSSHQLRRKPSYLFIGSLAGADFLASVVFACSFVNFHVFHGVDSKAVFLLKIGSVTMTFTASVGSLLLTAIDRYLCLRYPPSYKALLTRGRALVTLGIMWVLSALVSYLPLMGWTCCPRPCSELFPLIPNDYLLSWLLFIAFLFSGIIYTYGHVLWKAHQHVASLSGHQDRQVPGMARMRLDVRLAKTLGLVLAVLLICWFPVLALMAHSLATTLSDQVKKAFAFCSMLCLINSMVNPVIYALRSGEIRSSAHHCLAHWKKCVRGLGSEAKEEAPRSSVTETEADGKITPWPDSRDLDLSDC

Turning to `C/C=C/C=C/C=C\CC/C=C/C(=O)NCC(C)(C)O` [Compound 2, hydroXy-α-sanshool], the “fold increase in activity against the CB2 receptor, 2 vs 3” value in assay [1] (cis configuration at C-6 of 2 compared with 3) stood at 2 fold. Consider `C/C=C/C=C/C=C\CC/C=C/C=C/C(=O)NCC(C)(C)O` [Compound 4, hydroXy-γ-sanshool], for which the “fold more potent for CB1, 4 vs 5” value in assay [2] (C-8 cis-isomer 4 compared with 5) is on record as 10 fold. With `CC/C=C/C/C=C\CC/C=C/C=C/C(=O)NCC(C)(C)O` [Compound 6, isobungeanool], the “antagonism of the CB2 receptor (in words)” value in assay [1] is “weak antagonists”. Regarding `C/C=C/C=C/C=C/CC/C=C/C=C/C(=O)NCC(C)C` [Compound 7, (2E,4E,8E,10E,12E)-N-isobutyl-2,4,8,10,12-tetradecapentaenamide], the “antagonism of the CB2 receptor (in words)” value in assay [1] was “weak antagonists”. For the same compound, the “% inhibition” value in assay [3] is −54%; in assay [4], −81%. Further, in assay [2], the “antagonistic properties against the CB1 receptor (in words)” value is “strong antagonistic properties”. Take `CCCCCCCCC/C=C/C=C/C(=O)NCC(C)(C)O` [Compound 8, tetrahydrobungeanool]: in assay [1], the IC50 was found to be 1.8 nM. For `CC(C)[C@H](N=C(NS(=O)(=O)c1ccc(Cl)cc1)N1C[C@H](c2ccccc2)C(c2ccc(Cl)cc2)=N1)C(N)=O` [JD5037, reference compound], the “IC50 of positive control, CB2 (in words)” value in assay [1] (positive control) is “within the expected range”. The “IC50 of positive control, CB1 (in words)” value in assay [2] (positive control) is reported as “within the expected range”. As to `CCCCCc1cc(O)c2c(c1)OC(C)(C)[C@@H]1CCC(C)=C[C@@H]21` [Δ^9-tetrahydrocannabinol], the “inhibition of the FSH receptor (in words)” value in assay [5] was “specific inhibition”.
